Measured values collected from several papers.
Each line is one published result; the experiments were not run side by side.

Compound | tested on | assay | system | conditions | measurement | result
COc1ccc(S(=O)(=O)Oc2ccc3c(c2)Oc2nc4c(c(N)c2C3c2cccc(OC)c2)CCCC4)cc1 (stereo not shown) | SH-SY5Y | cell growth or viability, MTT | – | 1.6 µM | viability | 84.3%
CCCCNC(=O)Oc1ccc(OCc2ccccc2)cc1 | – | metabolic stability | male Wistar rat, liver S9 | 1 µM, pH 7.4 | half-life | 7 min
COc1cc2c(cc1C(=O)Nc1ccc(C(C)(C)C#N)cc1)CCCCC2 | NHDF | cell growth or viability, ATP luminescence | – | 24 h | CC50 | 94 µM
C[C@]12CC[C@H](O)CC1=CC[C@@H]1[C@@H]2CC[C@]2(C)C(n3cnc4ccccc43)=CC[C@@H]12.Cl | – | – | mouse, plasma | oral, 10 mg/kg | AUC(0-t) | 26.1 ng·h/mL
Nc1c2c(nc3c1C(c1ccc(Cl)c(Cl)c1)c1ccc(OCC(=O)c4ccc(Cl)cc4)cc1O3)CCCC2 (stereo not shown) | SH-SY5Y | cell growth or viability, MTT | – | 0.4 µM | viability | 89.5%
Cc1cc(C)nc(Nc2ncc(C(=O)NCCc3c(C)[nH]c4ccccc34)cn2)c1 | – | chemical stability | simulated intestinal fluid | 10 µM, pH 6.8 | half-life | 197 min
CCC[C@@](N)(CO)CCc1ccc(OCCCCCC(C)C)cc1 | – | – | mouse, plasma | oral, 10 mg/kg | AUC(0-t) | 227 nM·h
CCCCCn1nc(C(=O)Nc2cccc3ccccc23)c2ccccc21 | – | metabolic stability | Sprague-Dawley rat, liver microsomes | 1 µM, pH 7.4 | half-life | 1.61 min
C[C@]12CC[C@H](n3ccnc3)CC1=CC[C@@H]1[C@@H]2CC[C@]2(C)C(n3cnc4ccccc43)=CC[C@@H]12.Cl | – | – | male CD-1 mouse, plasma | oral, 10 mg/kg | bioavailability | > 100%
CC[C@@H]1CN2CCc3c([nH]c4cccc(OC)c34)[C@H]2C[C@@H]1/C(=C\OC)C(=O)OC | mouse Hepatocyte | metabolic stability | hepatocytes | – | half-life | 11.2 min
O=C(Nc1ccc(Cl)cc1)Nc1cccc(-c2cccc(N3CCCC3)n2)c1 | – | metabolic stability | rat, liver microsomes | pH 7.4 | half-life | 13.4 min
COc1cc2c(cc1C(=O)Nc1ccc(C(C)(C)C)cc1)CCCCC2 | NHDF | cell growth or viability, ATP luminescence | – | 24 h | CC50 | 148 µM
Nc1c2c(nc3c1C(c1cccc([N+](=O)[O-])c1)c1ccc(OS(=O)(=O)c4ccc(F)cc4)cc1O3)CCCC2 (stereo not shown) | SH-SY5Y | cell growth or viability, MTT | – | 6.3 µM | viability | 63.4%
